Experimental data from ChEMBL document CHEMBL5653631, “A Potent and Selective ULK1 Inhibitor Suppresses Autophagy and Sensitizes Cancer Cells to Nutrient Stress” (iScience, 2018).

Legend:
[1] = molecular target: T1, Serine/threonine-protein kinase A-Raf (Homo sapiens) (UniProt P10398); assay: Inhibition of human recombinant ARAF at 40 nM in presence of ATP by radiometric assay relative to control
T1 sequence (whole entry): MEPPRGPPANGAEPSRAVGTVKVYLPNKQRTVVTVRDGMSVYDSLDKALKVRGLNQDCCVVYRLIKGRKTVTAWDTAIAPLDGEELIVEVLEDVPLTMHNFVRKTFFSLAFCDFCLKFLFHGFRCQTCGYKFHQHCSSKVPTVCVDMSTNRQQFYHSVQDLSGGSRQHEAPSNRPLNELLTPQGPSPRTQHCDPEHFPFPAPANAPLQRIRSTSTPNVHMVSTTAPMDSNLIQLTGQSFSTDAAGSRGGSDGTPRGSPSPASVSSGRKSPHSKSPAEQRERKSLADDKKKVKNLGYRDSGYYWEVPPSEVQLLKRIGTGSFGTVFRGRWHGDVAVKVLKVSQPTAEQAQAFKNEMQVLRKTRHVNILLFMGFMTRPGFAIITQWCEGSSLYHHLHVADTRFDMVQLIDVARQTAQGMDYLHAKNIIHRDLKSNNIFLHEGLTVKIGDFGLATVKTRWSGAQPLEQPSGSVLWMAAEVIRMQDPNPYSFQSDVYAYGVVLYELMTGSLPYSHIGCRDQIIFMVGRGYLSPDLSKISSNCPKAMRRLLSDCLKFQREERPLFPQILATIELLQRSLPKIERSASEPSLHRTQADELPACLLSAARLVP
Summary of the method: (§1)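 Panel of 327 recombinant human kinases, each assayed in vitro by radiometric activity assay in duplicate at a single inhibitor concentration per compound, chosen with reference to its ULK1 inhibition. Activity remaining was expressed as percent of vehicle control, and percent inhibition was calculated as 100 minus percent activity remaining.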

[2] = molecular target: Homeodomain-interacting protein kinase 2 (Homo sapiens) (UniProt Q9H2X6); assay: Inhibition of human recombinant HIPK2 at 40 nM in presence of ATP by radiometric assay relative to control
[3] = molecular target: Mitogen-activated protein kinase kinase kinase 10 (Homo sapiens) (UniProt Q02779); assay: Inhibition of human recombinant MLK2 at 40 nM in presence of ATP by radiometric assay relative to control
[4] = molecular target: Mitogen-activated protein kinase 11 (Homo sapiens) (UniProt Q15759); assay: Inhibition of human recombinant p38beta at 40 nM in presence of ATP by radiometric assay relative to control
[5] = molecular target: Proto-oncogene tyrosine-protein kinase receptor Ret (Homo sapiens) (UniProt P07949); assay: Inhibition of human recombinant RET at 40 nM related to control ULK1
[6] = molecular target: 5'-AMP-activated protein kinase catalytic subunit alpha-2 (Homo sapiens) (UniProt P54646); assay: Inhibition of human recombinant AMPKa2 at 15 nM in presence of ATP by radiometric assay relative to control; summary of the method: as §1
[7] = molecular target: Rho-associated protein kinase 2 (Homo sapiens) (UniProt O75116); assay: Inhibition of human recombinant ROCK2 at 15 nM in presence of ATP by radiometric assay relative to control
[8] = molecular target: Wee1-like protein kinase 2 (Homo sapiens) (UniProt P0C1S8); assay: Inhibition of human recombinant Wee1B at 15 nM in presence of ATP by radiometric assay relative to control
[9] = molecular target: [Pyruvate dehydrogenase (acetyl-transferring)] kinase isozyme 4, mitochondrial (Homo sapiens) (UniProt Q16654); assay: Inhibition of human recombinant PDHK4 at 500 nM in presence of ATP by radiometric assay relative to control
[10] = species: Homo sapiens; assay: Inhibition of human recombinant CK1d at 500 nM related to control ULK1
[11] = molecular target: T2, Ephrin type-A receptor 8 (Homo sapiens) (UniProt P29322); assay: Inhibition of human recombinant EphA8 at 500 nM related to control ULK1
T2 sequence (whole entry): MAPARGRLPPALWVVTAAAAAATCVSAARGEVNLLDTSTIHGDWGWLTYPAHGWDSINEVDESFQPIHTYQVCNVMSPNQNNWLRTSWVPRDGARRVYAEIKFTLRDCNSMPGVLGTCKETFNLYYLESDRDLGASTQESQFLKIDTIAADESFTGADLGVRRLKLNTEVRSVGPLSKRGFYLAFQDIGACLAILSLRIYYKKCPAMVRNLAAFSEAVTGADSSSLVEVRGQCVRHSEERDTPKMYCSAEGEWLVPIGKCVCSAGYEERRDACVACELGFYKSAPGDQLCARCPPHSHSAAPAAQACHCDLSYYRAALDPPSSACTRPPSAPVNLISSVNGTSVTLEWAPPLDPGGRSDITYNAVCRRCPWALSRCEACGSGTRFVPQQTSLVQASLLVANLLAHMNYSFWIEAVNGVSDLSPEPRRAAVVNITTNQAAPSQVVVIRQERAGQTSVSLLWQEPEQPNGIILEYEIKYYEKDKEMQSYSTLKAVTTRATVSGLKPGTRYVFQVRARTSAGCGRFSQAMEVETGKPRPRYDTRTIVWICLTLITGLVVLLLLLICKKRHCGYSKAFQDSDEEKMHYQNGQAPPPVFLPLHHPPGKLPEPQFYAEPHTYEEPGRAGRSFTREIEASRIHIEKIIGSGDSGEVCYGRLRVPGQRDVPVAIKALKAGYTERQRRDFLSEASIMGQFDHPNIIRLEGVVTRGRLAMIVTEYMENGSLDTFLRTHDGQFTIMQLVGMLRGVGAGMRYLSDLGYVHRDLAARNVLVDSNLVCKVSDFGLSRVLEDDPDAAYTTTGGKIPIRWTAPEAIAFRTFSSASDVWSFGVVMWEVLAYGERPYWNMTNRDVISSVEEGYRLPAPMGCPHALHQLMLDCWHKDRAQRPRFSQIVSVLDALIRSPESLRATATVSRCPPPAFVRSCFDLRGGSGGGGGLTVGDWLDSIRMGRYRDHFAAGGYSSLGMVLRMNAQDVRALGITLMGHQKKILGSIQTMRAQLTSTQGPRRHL

[12] = molecular target: Proto-oncogene tyrosine-protein kinase Src (Homo sapiens) (UniProt P12931); assay: Inhibition of human recombinant SRC at 500 nM related to control ULK1
Chain of Proto-oncogene tyrosine-protein kinase Src (Homo sapiens) (P12931 2-536 limits assumed): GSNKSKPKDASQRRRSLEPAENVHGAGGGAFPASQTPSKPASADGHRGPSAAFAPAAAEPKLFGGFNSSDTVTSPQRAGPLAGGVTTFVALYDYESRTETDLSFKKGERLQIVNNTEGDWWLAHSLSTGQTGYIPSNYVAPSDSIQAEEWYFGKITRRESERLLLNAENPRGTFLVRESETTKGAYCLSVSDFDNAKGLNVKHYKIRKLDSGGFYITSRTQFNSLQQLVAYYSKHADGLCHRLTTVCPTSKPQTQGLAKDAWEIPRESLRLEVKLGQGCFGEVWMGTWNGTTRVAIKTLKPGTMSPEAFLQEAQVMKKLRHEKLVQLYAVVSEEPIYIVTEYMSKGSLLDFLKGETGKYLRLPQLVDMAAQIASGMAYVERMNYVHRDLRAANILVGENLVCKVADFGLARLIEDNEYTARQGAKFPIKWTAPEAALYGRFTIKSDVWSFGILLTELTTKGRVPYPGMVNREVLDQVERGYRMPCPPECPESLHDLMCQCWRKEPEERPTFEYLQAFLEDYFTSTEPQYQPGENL

Chain of 5'-AMP-activated protein kinase catalytic subunit alpha-2 (Homo sapiens) (P54646 whole entry, looked up): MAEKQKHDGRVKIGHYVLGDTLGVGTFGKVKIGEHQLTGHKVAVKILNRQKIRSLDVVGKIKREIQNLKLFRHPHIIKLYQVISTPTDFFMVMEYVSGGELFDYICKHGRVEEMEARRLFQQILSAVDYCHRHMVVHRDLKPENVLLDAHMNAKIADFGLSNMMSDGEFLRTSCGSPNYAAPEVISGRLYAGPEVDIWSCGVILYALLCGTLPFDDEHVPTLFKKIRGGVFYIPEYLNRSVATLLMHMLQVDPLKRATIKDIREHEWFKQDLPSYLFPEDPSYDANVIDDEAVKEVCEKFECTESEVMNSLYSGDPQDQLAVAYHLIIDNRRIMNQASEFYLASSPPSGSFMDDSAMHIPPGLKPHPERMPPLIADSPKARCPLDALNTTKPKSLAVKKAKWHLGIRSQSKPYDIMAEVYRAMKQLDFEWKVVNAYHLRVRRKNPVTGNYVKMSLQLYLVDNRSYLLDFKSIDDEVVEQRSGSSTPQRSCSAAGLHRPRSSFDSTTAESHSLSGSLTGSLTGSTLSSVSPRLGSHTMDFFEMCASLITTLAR
Chain of Wee1-like protein kinase 2 (Homo sapiens) (P0C1S8 whole entry, looked up): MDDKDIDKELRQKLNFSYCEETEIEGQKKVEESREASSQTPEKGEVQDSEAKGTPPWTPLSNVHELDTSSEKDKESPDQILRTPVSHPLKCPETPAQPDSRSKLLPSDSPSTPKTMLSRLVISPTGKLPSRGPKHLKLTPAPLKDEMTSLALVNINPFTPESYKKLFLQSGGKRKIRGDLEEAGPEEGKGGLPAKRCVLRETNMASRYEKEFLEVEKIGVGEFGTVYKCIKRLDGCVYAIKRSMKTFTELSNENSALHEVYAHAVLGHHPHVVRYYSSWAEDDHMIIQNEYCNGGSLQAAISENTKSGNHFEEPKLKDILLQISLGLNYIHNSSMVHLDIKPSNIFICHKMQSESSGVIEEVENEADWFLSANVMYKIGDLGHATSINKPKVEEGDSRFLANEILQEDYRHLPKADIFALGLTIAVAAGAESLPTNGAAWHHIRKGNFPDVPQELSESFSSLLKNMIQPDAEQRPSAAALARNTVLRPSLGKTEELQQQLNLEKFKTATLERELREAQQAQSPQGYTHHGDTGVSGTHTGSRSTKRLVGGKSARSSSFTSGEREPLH
Chain of [Pyruvate dehydrogenase (acetyl-transferring)] kinase isozyme 4, mitochondrial (Homo sapiens) (Q16654 whole entry, looked up): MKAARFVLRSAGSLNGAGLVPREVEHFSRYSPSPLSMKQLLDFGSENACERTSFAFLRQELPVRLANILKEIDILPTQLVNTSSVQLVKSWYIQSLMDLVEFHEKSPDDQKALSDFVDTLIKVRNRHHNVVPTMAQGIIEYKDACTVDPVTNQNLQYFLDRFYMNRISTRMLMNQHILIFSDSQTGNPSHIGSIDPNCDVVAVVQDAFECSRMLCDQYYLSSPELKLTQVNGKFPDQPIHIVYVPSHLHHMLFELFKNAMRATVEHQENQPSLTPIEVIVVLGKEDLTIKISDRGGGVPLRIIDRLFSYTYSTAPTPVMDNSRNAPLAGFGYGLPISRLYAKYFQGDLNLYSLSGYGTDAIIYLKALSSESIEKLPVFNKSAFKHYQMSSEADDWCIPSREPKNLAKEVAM
Chain of Mitogen-activated protein kinase 11 (Homo sapiens) (Q15759 whole entry): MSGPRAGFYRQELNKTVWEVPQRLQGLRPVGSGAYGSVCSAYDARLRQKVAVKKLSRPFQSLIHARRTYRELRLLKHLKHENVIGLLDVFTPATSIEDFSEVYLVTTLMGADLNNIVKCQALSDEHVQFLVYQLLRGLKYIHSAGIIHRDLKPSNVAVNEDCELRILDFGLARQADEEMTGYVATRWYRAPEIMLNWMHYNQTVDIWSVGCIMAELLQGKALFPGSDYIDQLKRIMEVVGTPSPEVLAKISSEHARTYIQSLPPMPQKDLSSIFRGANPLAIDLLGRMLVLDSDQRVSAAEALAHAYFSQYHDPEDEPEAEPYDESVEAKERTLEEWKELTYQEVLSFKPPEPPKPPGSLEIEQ
Chain of Mitogen-activated protein kinase kinase kinase 10 (Homo sapiens) (Q02779 whole entry, looked up): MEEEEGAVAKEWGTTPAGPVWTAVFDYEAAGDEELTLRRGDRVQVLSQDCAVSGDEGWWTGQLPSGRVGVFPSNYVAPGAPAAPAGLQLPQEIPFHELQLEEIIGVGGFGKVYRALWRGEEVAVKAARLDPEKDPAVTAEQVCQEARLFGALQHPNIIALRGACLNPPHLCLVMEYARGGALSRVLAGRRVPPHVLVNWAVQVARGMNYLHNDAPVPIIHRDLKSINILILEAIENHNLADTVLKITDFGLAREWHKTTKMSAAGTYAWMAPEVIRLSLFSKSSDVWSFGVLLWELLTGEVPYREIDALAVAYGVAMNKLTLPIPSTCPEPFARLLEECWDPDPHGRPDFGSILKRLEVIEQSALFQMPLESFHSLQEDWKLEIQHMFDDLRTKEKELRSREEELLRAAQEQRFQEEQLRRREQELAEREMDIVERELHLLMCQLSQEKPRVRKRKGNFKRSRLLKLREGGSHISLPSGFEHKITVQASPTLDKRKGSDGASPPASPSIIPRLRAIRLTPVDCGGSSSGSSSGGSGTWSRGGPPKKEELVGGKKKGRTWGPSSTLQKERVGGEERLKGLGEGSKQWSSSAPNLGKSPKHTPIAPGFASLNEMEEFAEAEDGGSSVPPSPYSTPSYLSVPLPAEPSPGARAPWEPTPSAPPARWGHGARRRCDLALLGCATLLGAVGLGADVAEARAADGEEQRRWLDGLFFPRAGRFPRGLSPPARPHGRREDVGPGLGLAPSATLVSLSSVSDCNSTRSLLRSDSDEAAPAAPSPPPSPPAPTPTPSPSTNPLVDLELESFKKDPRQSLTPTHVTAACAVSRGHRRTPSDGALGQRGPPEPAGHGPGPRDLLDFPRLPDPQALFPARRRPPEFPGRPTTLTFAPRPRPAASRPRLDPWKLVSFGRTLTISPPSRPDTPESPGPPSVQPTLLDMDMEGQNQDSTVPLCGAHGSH
Chain of Homeodomain-interacting protein kinase 2 (Homo sapiens) (Q9H2X6 whole entry, looked up): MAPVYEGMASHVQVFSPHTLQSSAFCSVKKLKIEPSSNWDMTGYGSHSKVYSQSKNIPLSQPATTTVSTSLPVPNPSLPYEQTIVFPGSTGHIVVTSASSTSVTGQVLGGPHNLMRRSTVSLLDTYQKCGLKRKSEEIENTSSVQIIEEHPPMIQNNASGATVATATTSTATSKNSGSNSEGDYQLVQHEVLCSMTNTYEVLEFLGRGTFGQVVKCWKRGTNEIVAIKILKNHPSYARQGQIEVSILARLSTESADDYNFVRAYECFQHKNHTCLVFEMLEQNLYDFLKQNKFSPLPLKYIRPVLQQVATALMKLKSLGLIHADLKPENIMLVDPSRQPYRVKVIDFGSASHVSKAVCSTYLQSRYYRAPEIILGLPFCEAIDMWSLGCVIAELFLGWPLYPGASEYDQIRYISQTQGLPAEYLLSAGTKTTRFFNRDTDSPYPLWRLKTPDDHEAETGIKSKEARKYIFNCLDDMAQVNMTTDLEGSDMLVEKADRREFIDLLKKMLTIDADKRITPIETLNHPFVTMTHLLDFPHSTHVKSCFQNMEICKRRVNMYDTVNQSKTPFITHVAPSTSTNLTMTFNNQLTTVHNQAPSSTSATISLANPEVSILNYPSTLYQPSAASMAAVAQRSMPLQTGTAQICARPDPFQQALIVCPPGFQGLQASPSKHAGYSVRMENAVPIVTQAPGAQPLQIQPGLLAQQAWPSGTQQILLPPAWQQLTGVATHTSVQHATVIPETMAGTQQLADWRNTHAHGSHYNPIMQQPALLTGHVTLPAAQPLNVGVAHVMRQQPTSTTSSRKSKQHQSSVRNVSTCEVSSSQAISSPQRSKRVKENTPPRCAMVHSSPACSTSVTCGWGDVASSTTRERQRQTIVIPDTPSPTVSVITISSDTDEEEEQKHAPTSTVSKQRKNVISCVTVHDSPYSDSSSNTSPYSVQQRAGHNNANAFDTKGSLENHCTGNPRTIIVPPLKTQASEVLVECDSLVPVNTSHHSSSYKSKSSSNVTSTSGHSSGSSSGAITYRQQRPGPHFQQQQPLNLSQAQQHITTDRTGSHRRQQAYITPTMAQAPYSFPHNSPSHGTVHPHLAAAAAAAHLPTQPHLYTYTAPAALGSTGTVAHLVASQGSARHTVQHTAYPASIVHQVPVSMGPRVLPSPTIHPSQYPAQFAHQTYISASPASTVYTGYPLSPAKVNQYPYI

In the case of O=C(N[C@@H](C1CC1)C(F)(F)F)c1cc(-c2cnn3cc(-c4ccc(F)cc4)cnc23)cs1, the inhibition [1] is reported as 0%, the inhibition [2] is reported as 0% and the inhibition [3] is reported as 0%. For the same molecule, the inhibition [4] was 10% and the fold change (FC) [5] was 0.

With CC(C)[C@H](NC(=O)c1cc(-c2cnn3cc(-c4ccc(OCCN5CCCCC5)cc4)cnc23)cs1)C(F)(F)F the inhibition [6] was 83%, the inhibition [7] was 0% and the inhibition [8] was 11%.

With CNC(=O)c1ccccc1Oc1nc(Nc2cc(OC)c(OC)c(OC)c2)ncc1Br the inhibition [9] was 5%, the fold change (FC) [10] was 0.14 and the fold change (FC) [11] was 0.03. It also gave a fold change (FC) [12] of 0.26.
